Measurements taken from ChEMBL document CHEMBL4425095, “Novel Cephalosporins Selectively Active on Nonreplicating Mycobacterium tuberculosis” (J Med Chem, 2016).

Test system: Mycobacterium tuberculosis
Assay: Antibacterial activity against replicating Mycobacterium bovis BCG measured at OD580 = 0.01
Type: functional
Conditions: variant bovis BCG
Outline: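 Replicating organisms in the paper's earlier-described bacteriologic medium; 200 μL of cells at OD580 0.01 exposed to DMSO vehicle or drug in 96-well plates; growth read by optical density.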

Row | SMILES | MIC90
1 | CC1=C(c2nc(C)no2)N2C(=O)[C@@H](NC(=O)COc3ccccc3)[C@H]2SC1 | > 100 µg/mL
2 | CCCOC(=O)C1=C(C)CS[C@@H]2[C@H](NC(=O)COc3ccccc3)C(=O)N12 | > 100 µg/mL
